The values that follow come from article PMC8861878 (The Journal of pharmacy and pharmacology, 2020).

For one data set, the target named is T1, UGT1A1 (Homo sapiens, UniProt P22309).
T1 sequence (P22309 26-533): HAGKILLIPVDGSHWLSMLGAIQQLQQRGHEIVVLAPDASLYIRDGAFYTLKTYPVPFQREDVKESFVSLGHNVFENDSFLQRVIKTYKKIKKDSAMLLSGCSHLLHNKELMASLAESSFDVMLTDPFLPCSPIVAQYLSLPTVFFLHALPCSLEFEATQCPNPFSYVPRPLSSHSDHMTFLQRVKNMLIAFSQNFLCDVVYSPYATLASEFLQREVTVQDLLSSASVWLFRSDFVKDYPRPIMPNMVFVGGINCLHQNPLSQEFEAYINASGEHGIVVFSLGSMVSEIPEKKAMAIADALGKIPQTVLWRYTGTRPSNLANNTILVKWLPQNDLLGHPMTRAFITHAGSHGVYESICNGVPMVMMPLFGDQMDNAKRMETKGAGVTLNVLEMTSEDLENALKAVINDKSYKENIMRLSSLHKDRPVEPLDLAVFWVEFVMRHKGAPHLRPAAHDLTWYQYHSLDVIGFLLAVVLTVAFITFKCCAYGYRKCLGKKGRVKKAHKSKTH
The format is in vitro ADME. The settings on record: β-estradiol 50 μM; individual HLM n = 9; Pearson; P = 0.014. In outline: (§1)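 UDPGA-supplemented individual human liver microsomes (n = 9) in 100 μl Tris-HCl 50 mM pH 7.4 with alamethicin 22 μg/ml, D-saccharic-1,4-lactone 4.4 mM and UDPGA 3.5 mM. Incubated 37 °C for 60 min, stopped with ice-cold acetonitrile, centrifuged, supernatant analysed by UHPLC. Test compound glucuronidation rates correlated with probe glucuronidation across donors by Pearson analysis.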

In another data set the target is T2, UGT1A9 (Homo sapiens, UniProt O60656).
T2 sequence (O60656 26-530): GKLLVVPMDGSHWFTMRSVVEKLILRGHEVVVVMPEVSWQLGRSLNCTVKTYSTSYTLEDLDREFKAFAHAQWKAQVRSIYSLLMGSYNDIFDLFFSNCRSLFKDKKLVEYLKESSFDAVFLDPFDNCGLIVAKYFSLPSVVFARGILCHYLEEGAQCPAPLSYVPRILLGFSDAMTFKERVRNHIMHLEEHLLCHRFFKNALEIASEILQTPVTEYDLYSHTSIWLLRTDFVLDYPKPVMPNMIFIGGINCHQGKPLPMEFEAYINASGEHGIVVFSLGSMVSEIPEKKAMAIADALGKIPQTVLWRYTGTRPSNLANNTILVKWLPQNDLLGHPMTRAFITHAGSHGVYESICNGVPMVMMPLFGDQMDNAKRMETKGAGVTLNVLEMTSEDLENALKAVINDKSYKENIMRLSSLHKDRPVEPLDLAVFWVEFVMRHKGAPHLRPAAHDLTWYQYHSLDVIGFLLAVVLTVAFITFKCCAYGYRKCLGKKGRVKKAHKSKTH
The format is in vitro ADME. The note with it: propofol 500 μM; individual HLM n = 9; Pearson; P = 0.016. In outline: as §1

For a further data set, the system named is opioid receptor. The settings on record: cited from earlier work.
Substrate in data set [1]: CC(C)=CCc1c(O)ccc2c1O[C@H](c1ccc(O)cc1)CC2=O
Nature of the data set: cells, lysate or membranes named. Type of data set: in vitro ADME, human. The note with it: other: formation of G1; Michaelis–Menten model; pH 7.4; 37.0 °C.

For `CC(C)=CCc1c(O[C@@H]2O[C@H](C(=O)O)[C@@H](O)[C@H](O)[C@H]2O)ccc2c1O[C@H](c1ccc(O)cc1)CC2=O` [G1, isobavachin-7-O-glucuronide], the correlation factor r on UGT1A1 was 0.774; at UGT1A9, 0.767.
For the molecule `CN1CC[C@]23c4c5ccc(O)c4O[C@H]2[C@@H](O[C@@H]2O[C@H](C(=O)O)[C@@H](O)[C@H](O)[C@H]2O)C=C[C@H]3[C@H]1C5` [M6G, morphine-6-glucuronide], in the data set on opioid receptor, the “affinity with opioid receptor relative to morphine” value is given as 100 times.

B1: UGT2B4 (Homo sapiens) (protein)
chain: GKVLVWPTEFSHWMNIKTILDELVQRGHEVTVLASSASISFDPNSPSTLKFEVYPVSLTKTEFEDIIKQLVKRWAELPKDTFWSYFSQVQEIMWTFNDILRKFCKDIVSNKKLMKKLQESRFDVVLADAVFPFGELLAELLKIPFVYSLRFSPGYAIEKHSGGLLFPPSYVPVVMSELSDQMTFIERVKNMIYVLYFEFWFQIFDMKKWDQFYSEVLGRPTTLSETMAKADIWLIRNYWDFQFPHPLLPNVEFVGGLHCKPAKPLPKEMEEFVQSSGENGVVVFSLGSMVSNTSEERANVIASALAKIPQKVLWRFDGNKPDTLGLNTRLYKWIPQNDLLGHPKTRAFITHGGANGIYEAIYHGIPMVGVPLFADQPDNIAHMKAKGAAVSLDFHTMSSTDLLNALKTVINDPLYKENAMKLSRIHHDQPVKPLDRAVFWIEFVMRHKGAKHLRVAAHDLTWFQYHSLDVTGFLLACVATVIFIITKCLFCVWKFVRTGKKGKRD
In the case of B1, the K0.5 in data set [1] is 2.66 ± 0.28 µM.
